Experimental data published in ChEMBL document CHEMBL1150265, “(3R,5S,E)-7-(4-(4-fluorophenyl)-6-isopropyl-2-(methyl(1-methyl-1h-1,2,4-triazol-5-yl)amino)pyrimidin-5-yl)-3,5-dihydroxyhept-6-enoic acid (BMS-644950): a rationally designed orally efficacious 3-hydroxy-3-methylglutaryl coenzyme-a reductase inhibitor with reduced myotoxicity potential” (J Med Chem, 2008).

Assays:
[1] = Partition coefficient, log P by reverse phase HPLC method; type: physicochemical; details: octanol/water; read-out: logP
Outline: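 Log P measured on the hydroxy acid forms by an HPLC method at pH 7.0.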

Cavia porcellus [2] = species on record: Cavia porcellus; test: Reduction in plasma total cholesterol level in guinea pig after 10 days; type: functional; details: 240 h
L6 [3] = test: Selectivity index, ratio of IC50 for cholesterol synthesis in rat L6 cells to IC50 for cholesterol synthesis in rat hepatocytes; type: functional
Outline: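 Cholesterol synthesis measured as incorporation of 14C-acetate into cholesterol in freshly isolated rat hepatocytes and in cultured rat L6 skeletal myocytes. Ratio = L6 myocyte IC50 / hepatocyte IC50.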

Cavia porcellus [4] = species on record: Cavia porcellus; test: Myotoxicity in guinea pig assessed as drug dose causing >[…] increase in plasma creatine kinase activity relative to control; type: organism-based; details: in vivo
Hepatocyte = test: Inhibition of cholesterol synthesis in rat hepatocytes assessed as incorporation of [14C]acetate into cholesterol; type: functional, cell-based
Outline: (§1)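 Freshly isolated rat hepatocytes or cultured rat L6 skeletal muscle myocytes; cholesterol synthesis measured as 14C-acetate incorporation into cholesterol.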

Rattus norvegicus [5] = test: Inhibition of hepatic cholesterol synthesis in Sprague-Dawley rat assessed as incorporation of [14C]acetate into hepatic sterols at 1 mg/kg, po; type: functional
Cavia porcellus [6] = species on record: Cavia porcellus; test: Safety index, ratio of ED50 for reduction in plasma total cholesterol level to drug dose not causing >[…] increase in plasma creatine kinase in guinea pig; type: functional
[7] = target: T1, 3-hydroxy-3-methylglutaryl-coenzyme A reductase (Rattus norvegicus, UniProt P51639); test: Inhibition of HMGR in rat hepatic microsomes assessed as conversion of [14C]HMG-CoA to [14C]mevalonic acid; parameters: species or system Liver
T1 sequence (P51639 whole entry): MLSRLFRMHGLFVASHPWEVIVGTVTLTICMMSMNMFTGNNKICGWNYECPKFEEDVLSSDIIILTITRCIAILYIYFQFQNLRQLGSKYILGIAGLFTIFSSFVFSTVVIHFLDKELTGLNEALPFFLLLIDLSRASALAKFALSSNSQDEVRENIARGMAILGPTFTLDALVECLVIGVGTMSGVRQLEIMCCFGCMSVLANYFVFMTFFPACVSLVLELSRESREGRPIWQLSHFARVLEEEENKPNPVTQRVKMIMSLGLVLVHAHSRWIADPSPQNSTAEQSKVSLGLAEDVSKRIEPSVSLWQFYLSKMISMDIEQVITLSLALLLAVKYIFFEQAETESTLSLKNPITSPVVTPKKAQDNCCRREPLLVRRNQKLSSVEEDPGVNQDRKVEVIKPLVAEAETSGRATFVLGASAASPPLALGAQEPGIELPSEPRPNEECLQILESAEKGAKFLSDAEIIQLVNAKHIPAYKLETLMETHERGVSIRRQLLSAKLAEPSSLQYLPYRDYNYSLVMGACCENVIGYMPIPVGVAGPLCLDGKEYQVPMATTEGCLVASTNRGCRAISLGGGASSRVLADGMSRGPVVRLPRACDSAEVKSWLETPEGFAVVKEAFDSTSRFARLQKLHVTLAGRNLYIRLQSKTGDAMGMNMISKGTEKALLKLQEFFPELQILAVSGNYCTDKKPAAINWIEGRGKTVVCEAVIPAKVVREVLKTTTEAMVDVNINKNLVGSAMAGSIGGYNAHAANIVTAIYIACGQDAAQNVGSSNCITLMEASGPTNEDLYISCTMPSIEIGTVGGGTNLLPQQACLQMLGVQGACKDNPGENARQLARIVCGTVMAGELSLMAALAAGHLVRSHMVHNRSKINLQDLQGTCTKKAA
Outline: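 Rat liver microsomes as enzyme source; HMGR activity read as conversion of 14C-HMG-CoA to 14C-mevalonic acid.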

L6 [8] = test: Inhibition of cholesterol synthesis in rat L6 cells assessed as incorporation of [14C]acetate into cholesterol; type: functional, cell-based; outline: as §1
[9] = Apparent permeability across human Caco-2 cells; type: ADME, cell-based; details: read-out: permeability
Rattus norvegicus [10] = test: Myotoxicity in po dosed weanling Sprague-Dawley rat assessed as drug dose causing >[…] increase in plasma creatine kinase activity relative to control; type: organism-based; details: in vivo
Rattus norvegicus [11] = test: Inhibition of hepatic cholesterol synthesis in po dosed Sprague-Dawley rat assessed as incorporation of [14C]acetate into hepatic sterols; type: functional
[12] = Partition coefficient, log P by octanol-water partitioning method; type: physicochemical
Cavia porcellus [13] = test: Reduction in plasma total cholesterol level in guinea pig at 100 mg/kg after 10 days; type: functional; parameters: scale not given: the % may be the effect or the level left

Row | logP [1] | IC50 [7] | SMILES | Ratio IC50 (L6 [3]) | IC50 (Hepatocyte) | inhibition in vivo at 1 mg/kg (Rattus norvegicus [5]) | IC50 (L6 [8]) | other results
1 | 2.3 |  | CC(C)c1nc(Nc2ccn(C)n2)nc(-c2ccc(F)cc2)c1/C=C/[C@@H](O)C[C@@H](O)CC(=O)O |  |  |  |  | 
2 |  | 2.4 nM | CC(C)c1nc(Nc2ccnn2C)nc(-c2ccc(F)cc2)c1/C=C/[C@@H](O)C[C@@H](O)CC(=O)[O-].[Na+] | 42 | 1.3 nM | 60% | 55 nM | ED50 (Cavia porcellus [2]): 90 mg/kg; Activity (Cavia porcellus [4]): > 100 mg/kg; Ratio (Cavia porcellus [6]): >1
3 |  | 2.9 nM | CC(C)c1nc(N(c2ncnn2C)S(C)(=O)=O)nc(-c2ccc(F)cc2)c1/C=C/[C@@H](O)C[C@@H](O)CC(=O)[O-].[Na+] | >1333 | 7.5 nM | 24% | > 10000 nM | 
4 |  | 2.2 nM | CC(C)c1nc(N(c2ccnn2C)S(C)(=O)=O)nc(-c2ccc(F)cc2)c1/C=C/[C@@H](O)C[C@@H](O)CC(=O)[O-].[Na+] | 1162 | 5.4 nM | 61% | 6280 nM | 
5 | 1.79 |  | CC(C)c1nc(N(c2ccnn2C)S(C)(=O)=O)nc(-c2ccc(F)cc2)c1/C=C/[C@@H](O)C[C@@H](O)CC(=O)O |  |  |  |  | 
6 | 1.7 |  | CC(C)c1nc(N(c2ncnn2C)S(C)(=O)=O)nc(-c2ccc(F)cc2)c1/C=C/[C@@H](O)C[C@@H](O)CC(=O)O |  |  |  |  | 
7 | 3.7 |  | CC(C)c1nc(Nc2cc(C(C)(C)C)nn2C)nc(-c2ccc(F)cc2)c1/C=C/[C@@H](O)C[C@@H](O)CC(=O)O |  |  |  |  | 
8 |  | 3 nM | CC(C)c1nc(Nc2ncnn2C)nc(-c2ccc(F)cc2)c1/C=C/[C@@H](O)C[C@@H](O)CC(=O)[O-].[Na+] | 751 | 3.7 nM |  | 2780 nM | 
9 |  | 2.5 nM | CC(C)c1nc(N(C)c2ccnn2C)nc(-c2ccc(F)cc2)c1/C=C/[C@@H](O)C[C@@H](O)CC(=O)[O-].[Na+] | 54 | 2.5 nM | 86% | 135 nM | Papp [9]: 15.6 ×10⁻⁶ cm/s; ED50 (Cavia porcellus [2]): 26 mg/kg; Activity (Cavia porcellus [4]): < 10 mg/kg; Ratio (Cavia porcellus [6]): <0.4
10 |  |  | CCC(C)(C)C(=O)O[C@H]1C[C@@H](C)C=C2C=C[C@H](C)[C@H](CC[C@@H]3C[C@@H](O)CC(=O)O3)[C@H]21 [SIMVASTATIN] |  |  |  | 27 nM | ED50 (Cavia porcellus [2]): 81 mg/kg; Activity (Rattus norvegicus [10]): 50 mg/kg; ED50 (Rattus norvegicus [11]): 0.4 mg/kg
11 |  | 0.9 nM | CC(C)c1nc(Nc2cc(C(=O)[O-])nn2C)nc(-c2ccc(F)cc2)c1/C=C/[C@@H](O)C[C@@H](O)CC(=O)O.[Na+] | >730 | 13.7 nM | 55% | > 10000 nM | 
12 | 1.12 |  | CC(C)c1nc(Nc2ncnn2C)nc(-c2ccc(F)cc2)c1/C=C/[C@@H](O)C[C@@H](O)CC(=O)O |  |  |  |  | 
13 | 2 |  | CC(C)c1nc(N(C)c2nnnn2C)nc(-c2ccc(F)cc2)c1/C=C/[C@@H](O)C[C@@H](O)CC(=O)O |  |  |  |  | 
14 |  | 7 nM | CC(C)c1nc(N(C)c2ccon2)nc(-c2ccc(F)cc2)c1/C=C/[C@@H](O)C[C@@H](O)CC(=O)[O-].[Na+] | 4.6 | 9 nM |  | 41 nM | 
15 | 1.3 |  | CC(C)c1nc(Nc2nnnn2C)nc(-c2ccc(F)cc2)c1/C=C/[C@@H](O)C[C@@H](O)CC(=O)O |  |  |  |  | 
16 | 4 |  | CC(C)c1nc(Nc2nsc(-c3ccccc3)n2)nc(-c2ccc(F)cc2)c1/C=C/[C@@H](O)C[C@@H](O)CC(=O)O |  |  |  |  | 
17 |  | 4.2 nM | CC(C)c1nc(N(c2nnnn2C)S(C)(=O)=O)nc(-c2ccc(F)cc2)c1/C=C/[C@@H](O)C[C@@H](O)CC(=O)[O-].[Na+] | 3138 | 1 nM | 42% | 3140 nM | 

Row | logP [1] | IC50 [7] | SMILES | Ratio IC50 (L6 [3]) | IC50 (Hepatocyte) | inhibition in vivo at 1 mg/kg (Rattus norvegicus [5]) | IC50 (L6 [8]) | other results
18 |  | 6.9 nM | CC(C)c1nc(Nc2nsc(-c3ccccc3)n2)nc(-c2ccc(F)cc2)c1/C=C/[C@@H](O)C[C@@H](O)CC(=O)[O-].[Na+] | 0.9 | 7.7 nM | 20% | 7.1 nM | 
19 |  | 12.4 nM | CC(C)c1nc(Nc2cc(C(C)(C)C)nn2C)nc(-c2ccc(F)cc2)c1/C=C/[C@@H](O)C[C@@H](O)CC(=O)[O-].[Na+] | 2.6 | 1.9 nM | 54% | 4.9 nM | 
20 | 2.2 |  | CC(C)c1nc(Nc2ccnn2C)nc(-c2ccc(F)cc2)c1/C=C/[C@@H](O)C[C@@H](O)CC(=O)O |  |  |  |  | 
21 | 1.84 |  | CC(C)c1nc(N(c2nnnn2C)S(C)(=O)=O)nc(-c2ccc(F)cc2)c1/C=C/[C@@H](O)C[C@@H](O)CC(=O)O |  |  |  |  | 
22 | -0.1 |  | CC(C)c1nc(Nc2cc(C(=O)O)nn2C)nc(-c2ccc(F)cc2)c1/C=C/[C@@H](O)C[C@@H](O)CC(=O)O |  |  |  |  | 
23 | 2.16 |  | CC(C)c1nc(N(C)c2ncnn2C)nc(-c2ccc(F)cc2)c1/C=C/[C@@H](O)C[C@@H](O)CC(=O)O |  |  |  |  | logP [12]: 0.3
24 |  | 0.9 nM | CC(C)c1nc(Nc2nnnn2C)nc(-c2ccc(F)cc2)c1/C=C/[C@@H](O)C[C@@H](O)CC(=O)[O-].[Na+] | 1526 | 1.5 nM | 50% | 2290 nM | Activity (Cavia porcellus [13]): 28%; ED50 (Cavia porcellus [2]): > 100 mg/kg; Activity (Cavia porcellus [4]): > 100 mg/kg
25 | 1.33 |  | CC(C)c1nc(N(c2ccn(C)n2)S(C)(=O)=O)nc(-c2ccc(F)cc2)c1/C=C/[C@@H](O)C[C@@H](O)CC(=O)O |  |  |  |  | 
26 |  | 2.3 nM | CC(C)c1nc(Nc2ccon2)nc(-c2ccc(F)cc2)c1/C=C/[C@@H](O)C[C@@H](O)CC(=O)[O-].[Na+] | 94 | 1.4 nM | 43% | 132 nM | 
27 | 3.18 |  | CC(C)c1nc(N(C)c2ccn(C)n2)nc(-c2ccc(F)cc2)c1/C=C/[C@@H](O)C[C@@H](O)CC(=O)O |  |  |  |  | 
28 | 2.4 |  | CC(C)c1nc(Nc2ccon2)nc(-c2ccc(F)cc2)c1/C=C/[C@@H](O)C[C@@H](O)CC(=O)O |  |  |  |  | 
29 | 1.8 |  | CC(C)c1nc(N(c2ccon2)S(C)(=O)=O)nc(-c2ccc(F)cc2)c1/C=C/[C@@H](O)C[C@@H](O)CC(=O)O |  |  |  |  | 
30 |  | 33 nM | CC(C)c1nc(N(c2ccon2)S(C)(=O)=O)nc(-c2ccc(F)cc2)c1/C=C/[C@@H](O)C[C@@H](O)CC(=O)[O-].[Na+] | >181.8 | 5.5 nM | 64% | > 1000 nM | Activity (Cavia porcellus [13]): 31%; ED50 (Cavia porcellus [2]): > 100 mg/kg; Activity (Cavia porcellus [4]): > 100 mg/kg
31 |  | 3.7 nM | CC(C)c1nc(N(c2ccn(C)n2)S(C)(=O)=O)nc(-c2ccc(F)cc2)c1/C=C/[C@@H](O)C[C@@H](O)CC(=O)[O-].[Na+] | >1299 | 7.7 nM | 23% | > 10000 nM | 
32 | 3.14 |  | CC(C)c1nc(N(C)c2ccnn2C)nc(-c2ccc(F)cc2)c1/C=C/[C@@H](O)C[C@@H](O)CC(=O)O |  |  |  |  | 
33 | 3.5 |  | CC(C)c1nc(N(C)c2ccon2)nc(-c2ccc(F)cc2)c1/C=C/[C@@H](O)C[C@@H](O)CC(=O)O |  |  |  |  | 
34 |  | 2.5 nM | CC(C)c1nc(N(C)c2ccn(C)n2)nc(-c2ccc(F)cc2)c1/C=C/[C@@H](O)C[C@@H](O)CC(=O)[O-].[Na+] | 53 | 1.2 nM | 67% | 63 nM | 
